Reference: ChEMBL document CHEMBL4680268, “Pharmacomodulations of the benzoyl-thiosemicarbazide scaffold reveal antimicrobial agents targeting d-alanyl-d-alanine ligase in bacterio” (Eur J Med Chem, 2020)
pIC50: −log10 of the molar value. Values after ≈ are worked out from the molar mass of the structure shown. Active and inactive are the calls of the source. The rule behind the calls is not given here.

Legend:
Staphylococcus aureus [1] = assay: Antibacterial activity against community-acquired methicillin and erythromycin resistant Staphylococcus aureus SA325 assessed as reduction in bacterial growth incubated for 18 to 24 hrs by broth microdilution method; assay type: functional; conditions: time 18-24 hrs
Outline: (§1)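 Broth microdilution in cation-adjusted Mueller-Hinton broth per CLSI; inoculum 10⁶ bacteria/mL. Two-fold serial dilutions, compound in broth with 5% DMSO mixed 1:1 with bacterial suspension, giving 2.5% DMSO final. Top concentration 0.1, 0.4 or 0.8 mM depending on solubility. Incubated 18–24 h at 37 °C. MIC = lowest concentration preventing visible growth.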

Escherichia coli = assay: Antibacterial activity against Escherichia coli ATCC 25922 assessed as reduction in bacterial growth incubated for 18 to 24 hrs by broth microdilution method; assay type: functional, organism-based; conditions: time 18-24 hrs
Outline: (§2)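 Microdilution in cation-adjusted Mueller-Hinton broth per CLSI; two-fold compound series in CAMHB with 5% DMSO mixed 1:1 with bacterial suspension, giving 10⁶ bacteria/mL inoculum and 2.5% DMSO final. Top concentrations 0.1, 0.4 or 0.8 mM depending on solubility. Incubated 18–24 h at 37 °C; MIC read as lowest concentration preventing visible growth.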

Staphylococcus aureus [2] = assay: Antibacterial activity against Staphylococcus aureus ATCC 25923 assessed as reduction in bacterial growth incubated for 18 to 24 hrs by broth microdilution method; assay type: functional; conditions: time 18-24 hrs
Enterococcus faecalis [3] = assay: Antibacterial activity against Enterococcus faecalis ATCC 29212 assessed as reduction in bacterial growth incubated for 18 to 24 hrs by broth microdilution method; assay type: functional; conditions: time 18-24 hrs
Pseudomonas aeruginosa = assay: Antibacterial activity against Pseudomonas aeruginosa PAO1 assessed as reduction in bacterial growth incubated for 18 to 24 hrs by broth microdilution method; assay type: functional, organism-based; conditions: time 18-24 hrs; outline: as §2
Enterococcus faecalis [4] = assay: Inhibition of recombinant Enterococcus faecalis C-terminal His6-tagged DdlB expressed in Escherichia coli LMG194 assessed as residual activity using D-Ala as substrate at 100 uM preincubated with enzyme for 30 mins followed by substrate addition and measured after 20 mins by malachite green based colorimetric analysis relative to control; conditions: time 50.0 min
Outline: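 Purified E. faecalis His-tagged DdlB (20 mg/L) preincubated 30 min at 30 °C with 100 µM compound and 500 µM ATP in 20 mM Tris-HCl pH 7.4, 10 mM MgCl₂, 10 mM KCl, 10% DMSO; 1 mM D-Ala added, 20 min at 30 °C. Phosphate detected with malachite green reagent, A650 after 25 min dark; residual activity versus no-inhibitor control, triplicate.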

Enterococcus faecalis [5] = assay: Antibacterial activity against vancomycin resistant Enterococcus faecalis BM4575 harboring VanE genotype, constitutive expression of Ddl and VanE D-Ala-D-Ser ligase assessed as reduction in bacterial growth incubated for 18 to 24 hrs by broth microdilution method; assay type: functional; conditions: time 18-24 hrs; outline: as §1
Enterococcus faecalis [6] = assay: Antibacterial activity against vancomycin resistant Enterococcus faecalis BM4390 harboring VanB mutant with inactive Ddl and constitutive expression of D-Ala-D-Lac assessed as reduction in bacterial growth incubated for 18 to 24 hrs by broth microdilution method; assay type: functional; conditions: time 18-24 hrs; outline: as §1
Staphylococcus aureus [7] = assay: Antibacterial activity against hospital-acquired vancomycin resistant Staphylococcus aureus VRS-1 assessed as reduction in bacterial growth incubated for 18 to 24 hrs by broth microdilution method; assay type: functional; conditions: time 18-24 hrs; outline: as §1
Staphylococcus aureus [8] = assay: Antibacterial activity against methicillin and linezolid resistant Staphylococcus aureus NRS119 assessed as reduction in bacterial growth incubated for 18 to 24 hrs by broth microdilution method; assay type: functional; conditions: time 18-24 hrs; outline: as §1
Enterococcus faecalis [9] = assay: Antibacterial activity against vancomycin resistant Enterococcus faecalis JH2-2::C1 harboring constitutive expression of Ddl and vanB ligase assessed as reduction in bacterial growth incubated for 18 to 24 hrs by broth microdilution method; assay type: functional; conditions: time 18-24 hrs; outline: as §1
Staphylococcus aureus [10] = assay: Antibacterial activity against hospital-acquired methicillin/ciprofloxacin and moxifloxacin resistant Staphylococcus aureus SA481 assessed as reduction in bacterial growth incubated for 18 to 24 hrs by broth microdilution method; assay type: functional; conditions: time 18-24 hrs; outline: as §1
Staphylococcus aureus [11] = assay: Antibacterial activity against methicillin resistant and vancomycin intermediate resistant Staphylococcus aureus MU50 assessed as reduction in bacterial growth incubated for 18 to 24 hrs by broth microdilution method; assay type: functional; conditions: time 18-24 hrs; outline: as §1
Klebsiella pneumoniae = assay: Antibacterial activity against Klebsiella pneumoniae ATCC700603 assessed as reduction in bacterial growth incubated for 18 to 24 hrs by broth microdilution method; assay type: functional, organism-based; conditions: 700603, time 18-24 hrs; outline: as §2
[12] = Inhibition of recombinant Enterococcus faecalis C-terminal His6-tagged DdlB expressed in Escherichia coli LMG194 using D-Ala as substrate preincubated with enzyme for 30 mins followed by substrate addition and measured after 20 mins by malachite green based colorimetric analysis
Outline: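 DdlB (20 mg/L) malachite green phosphate assay: enzyme, inhibitor and 500 µM ATP preincubated 30 min at 30 °C in Tris-HCl pH 7.4 buffer with MgCl₂, KCl and 10% DMSO, then 1 mM D-Ala for 20 min; A650 read. IC₅₀ from 11 concentrations, also run with 0.01% Triton X-100; mean ± SD of triplicates, n ≥ 2; EC₅₀ given where maximal inhibition stayed below 50%.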

Cell membrane = assay: Disruption of bacterial cell membrane in Staphylococcus aureus ATCC 25923 assessed as increase in PI uptake at 1 to 5 times MIC measured every 10 mins for 2 hrs by PI dye based spectrophotometry
Outline: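 Mid-log S. aureus ATCC 25923 (grown in MHB from OD₆₀₀ 0.05) washed into BET buffer (pH 7.5) at 1.11×10⁶ CFU/mL with 12 nM propidium iodide; compound at 1, 2, 5× MIC, 5% DMSO final. SDS 0.5% positive, buffer negative control. Fluorescence (ex 532/em 620 nm) read in the dark every 10 min for 2 h; triplicate.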

Structure (SMILES)	MIC (Staphylococcus aureus [2]) [µM]	MIC (Enterococcus faecalis [3]) [µM]	Activity (Enterococcus faecalis [4]) [%]	MIC (Staphylococcus aureus [1]) [µM]	Activity (Escherichia coli)	Activity (Pseudomonas aeruginosa)	MIC (Enterococcus faecalis [5]) [µM]	MIC (Enterococcus faecalis [6]) [µM]	MIC (Staphylococcus aureus [7]) [µM]	MIC (Staphylococcus aureus [8]) [µM]	MIC (Enterococcus faecalis [9]) [µM]	MIC (Staphylococcus aureus [10]) [µM]	MIC (Staphylococcus aureus [11]) [µM]	Activity (Klebsiella pneumoniae)	pIC50 [12]	Activity (Cell membrane)
Oc1ccccc1NC(=S)Nc1ccc(Cl)c(Cl)c1	25 (≈ 7.83 µg/mL)	50 (≈ 15.7 µg/mL)	> 100	50 (≈ 15.7 µg/mL)	inactive	inactive	100 (≈ 31.3 µg/mL)	50 (≈ 15.7 µg/mL)	100 (≈ 31.3 µg/mL)	50 (≈ 15.7 µg/mL)	50 (≈ 15.7 µg/mL)	50 (≈ 15.7 µg/mL)	50 (≈ 15.7 µg/mL)	inactive		
Oc1ccccc1-c1nnc(Nc2ccc(Cl)c(Cl)c2)s1	> 100	> 100	> 100													
Nc1ccccc1-c1n[nH]c(=S)n1-c1ccccc1	> 800	> 800	> 100													
O=C(NNC(=S)Nc1ccccc1)c1ccccc1O	800 (≈ 230 µg/mL)	> 800		800 (≈ 230 µg/mL)	inactive	inactive	> 800	> 800	800 (≈ 230 µg/mL)	> 800	> 800	800 (≈ 230 µg/mL)	800 (≈ 230 µg/mL)	inactive	6.13	
COc1ccccc1-c1n[nH]c(=S)n1-c1ccc(Cl)c(Cl)c1	> 400	> 400	> 100													
O=C(O)c1cn(C2CC2)c2cc(N3CCNCC3)c(F)cc2c1=O [CIPROFLOXACIN]												770 (≈ 255 µg/mL)				
O=C(NNC(=S)Nc1ccc(F)cc1)c1ccccc1O	> 100	200 (≈ 61.1 µg/mL)		> 100	inactive	inactive	> 100	> 100	> 100	> 100	> 100	> 100	> 100	inactive	6.05	
CN[C@H](CC(C)C)C(=O)N[C@H]1C(=O)N[C@@H](CC(N)=O)C(=O)N[C@H]2C(=O)N[C@H]3C(=O)N[C@H](C(=O)N[C@H](C(=O)O)c4cc(O)cc(O)c4-c4cc3ccc4O)[C@H](O)c3ccc(c(Cl)c3)Oc3cc2cc(c3O[C@@H]2O[C@H](CO)[C@@H](O)[C@H](O)[C@H]2O[C@H]2C[C@](C)(N)[C@H](O)[C@H](C)O2)Oc2ccc(cc2Cl)[C@H]1O [VANCOMYCIN]								700 (≈ 1010 µg/mL)	> 175	0.7 (≈ 1.01 µg/mL)	350 (≈ 507 µg/mL)		5 (≈ 7.25 µg/mL)			
O=C(NC(=S)NNC(=O)c1ccccc1O)c1ccc(Cl)c(Cl)c1	25 (≈ 9.61 µg/mL)	50 (≈ 19.2 µg/mL)	> 50	50 (≈ 19.2 µg/mL)	inactive	inactive	50 (≈ 19.2 µg/mL)	25 (≈ 9.61 µg/mL)	100 (≈ 38.4 µg/mL)	25 (≈ 9.61 µg/mL)	12.5 (≈ 4.8 µg/mL)	25 (≈ 9.61 µg/mL)	25 (≈ 9.61 µg/mL)	inactive	5.94	
Sc1nnc(-c2ccccc2)n1-c1ccccc1	> 400	> 400	> 100													
O=C(NNC(=S)Nc1ccc(Cl)c(Cl)c1)c1ccccc1	> 100	> 100	> 100													
O=C(NNC(=S)Nc1ccc(C(F)(F)F)cc1)c1ccccc1O	50 (≈ 17.8 µg/mL)	50 (≈ 17.8 µg/mL)		100 (≈ 35.5 µg/mL)	inactive	inactive	100 (≈ 35.5 µg/mL)	> 100	100 (≈ 35.5 µg/mL)	100 (≈ 35.5 µg/mL)	100 (≈ 35.5 µg/mL)	100 (≈ 35.5 µg/mL)	100 (≈ 35.5 µg/mL)	inactive	6.20	
O=C(NNC(=S)Nc1ccc(F)c(F)c1F)c1ccccc1O	200 (≈ 68.3 µg/mL)	200 (≈ 68.3 µg/mL)		400 (≈ 137 µg/mL)	inactive	inactive	400 (≈ 137 µg/mL)	> 400	400 (≈ 137 µg/mL)	400 (≈ 137 µg/mL)	> 400	400 (≈ 137 µg/mL)	400 (≈ 137 µg/mL)	inactive	6.19	
O=C(NNC(=S)Nc1ccc(Cl)c(Cl)c1)c1ccccc1O	100 (≈ 35.6 µg/mL)	50 (≈ 17.8 µg/mL)		50 (≈ 17.8 µg/mL)	inactive	inactive	50 (≈ 17.8 µg/mL)	50 (≈ 17.8 µg/mL)	50 (≈ 17.8 µg/mL)	50 (≈ 17.8 µg/mL)	100 (≈ 35.6 µg/mL)	100 (≈ 35.6 µg/mL)	100 (≈ 35.6 µg/mL)	inactive	5.93	inactive
O=C(NC(=S)NNC(=O)c1ccccc1O)c1ccccc1	100 (≈ 31.5 µg/mL)	100 (≈ 31.5 µg/mL)	> 50	100 (≈ 31.5 µg/mL)	inactive	inactive	> 100	> 100	100 (≈ 31.5 µg/mL)	> 100	> 100	100 (≈ 31.5 µg/mL)	> 100	inactive	6.09	
O=C(NNC(=S)Nc1ccc(F)c(F)c1)c1ccccc1O	400 (≈ 129 µg/mL)	400 (≈ 129 µg/mL)	> 50		inactive	inactive								inactive	6.04	
Oc1ccccc1-c1nnc(S)n1-c1ccccc1	> 800	> 800	> 100													
COc1ccc(O)c(C(=O)NNC(=S)Nc2ccccc2)c1	> 100	> 100													6.20	
CC(=O)NC[C@H]1CN(c2ccc(N3CCOCC3)c(F)c2)C(=O)O1 [LINEZOLID]										190 (≈ 64.1 µg/mL)			3 (≈ 1.01 µg/mL)			

Now from value to molecule, other results behind:

MIC (Staphylococcus aureus [2]) [µM]	MIC (Enterococcus faecalis [3]) [µM]	Activity (Enterococcus faecalis [4]) [%]	Structure (SMILES)	MIC (Staphylococcus aureus [1]) [µM]	Activity (Escherichia coli)	Activity (Pseudomonas aeruginosa)	MIC (Enterococcus faecalis [5]) [µM]	MIC (Enterococcus faecalis [6]) [µM]	MIC (Staphylococcus aureus [7]) [µM]	MIC (Staphylococcus aureus [8]) [µM]	MIC (Enterococcus faecalis [9]) [µM]	MIC (Staphylococcus aureus [10]) [µM]	MIC (Staphylococcus aureus [11]) [µM]	Activity (Klebsiella pneumoniae)	pIC50 [12]	Activity (Cell membrane)
> 800	> 800	> 100	Oc1ccccc1/N=C(/S)Nc1ccccc1													
> 400	> 400	> 100	Nc1ccccc1C(=O)NNC(=S)Nc1ccccc1													
> 400	> 400	> 50	Oc1ccccc1/C=N/NC(=S)Nc1ccccc1												5.59	
> 400	> 400	> 100	Oc1ccccc1-c1n[nH]c(=S)n1-c1ccc(F)c(F)c1													
> 800	> 800	> 50	COc1ccc(O)c(-c2n[nH]c(=S)n2-c2ccccc2)c1												3.88	
> 100	> 100	> 100	S=c1[nH]nc(-c2ccccc2)n1-c1ccc(Cl)c(Cl)c1													
> 800	> 800		Oc1ccccc1-c1n[nH]c(=S)n1-c1ccc(F)cc1												4.22	
> 400	> 400	> 100	Fc1ccc2c(c1F)Oc1ccccc1-c1n[nH]c(=S)n1-2													
> 100	> 100	> 100	COc1ccccc1C(=O)NNC(=S)Nc1ccc(Cl)c(Cl)c1													
> 100	> 100	> 100	Clc1ccc(Nc2nnc(-c3ccccc3)s2)cc1Cl													
